According to ChEMBL document CHEMBL3994673, “Design and Synthesis of Potent and Selective PIM Kinase Inhibitors by Targeting Unique Structure of ATP-Binding Pocket” (ACS Med Chem Lett, 2017):
In brackets after ≈: the same amount, converted by molar mass. Each block holds one compound with its values, some of them ahead of it.

Assays:
[1] = biological target: T1, Serine/threonine-protein kinase pim-1 (Homo sapiens, UniProt P11309); assay: Inhibition of PIM1 (unknown origin) using 5-FAM-RSRHSSYPAGT-CONH2 as substrate after 2 hrs by electrophoretic mobility shift assay
[2] = Permeability in human Caco2 cells at 10 uM; format: ADME, cell-based; settings: Caco-2, read-out: permeability
How it was run: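 Caco-2 monolayer permeability measured with compound at 10 μM, reported in units of 10–6 cm/s; performed by a contract lab (Cerep).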

[3] = Stability in human liver microsomes assessed as parent compound remaining at 1 uM after 1 hr; format: ADME, microsome; settings: read-out: Stability
How it was run: (§1)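 Compound at 1 μM incubated with liver microsomes (0.3 mg/mL protein) at 37 °C for 1 h; value is percent of parent remaining. Performed by a contract lab (Cerep).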

[4] = Stability in mouse liver microsomes assessed as parent compound remaining at 1 uM after 1 hr; format: ADME, microsome; settings: read-out: Stability; how it was run: as §1
[5] = biological target: T2, Serine/threonine-protein kinase D2 (Homo sapiens) (UniProt Q9BZL6); assay: Inhibition of full length recombinant human N-terminal GST-tagged PKD2 (1 to 878 end residues) expressed in baculovirus infected sf21 cells at 200 nM using GS peptide as substrate by electrophoretic mobility shift assay relative to control
T2 sequence (whole entry): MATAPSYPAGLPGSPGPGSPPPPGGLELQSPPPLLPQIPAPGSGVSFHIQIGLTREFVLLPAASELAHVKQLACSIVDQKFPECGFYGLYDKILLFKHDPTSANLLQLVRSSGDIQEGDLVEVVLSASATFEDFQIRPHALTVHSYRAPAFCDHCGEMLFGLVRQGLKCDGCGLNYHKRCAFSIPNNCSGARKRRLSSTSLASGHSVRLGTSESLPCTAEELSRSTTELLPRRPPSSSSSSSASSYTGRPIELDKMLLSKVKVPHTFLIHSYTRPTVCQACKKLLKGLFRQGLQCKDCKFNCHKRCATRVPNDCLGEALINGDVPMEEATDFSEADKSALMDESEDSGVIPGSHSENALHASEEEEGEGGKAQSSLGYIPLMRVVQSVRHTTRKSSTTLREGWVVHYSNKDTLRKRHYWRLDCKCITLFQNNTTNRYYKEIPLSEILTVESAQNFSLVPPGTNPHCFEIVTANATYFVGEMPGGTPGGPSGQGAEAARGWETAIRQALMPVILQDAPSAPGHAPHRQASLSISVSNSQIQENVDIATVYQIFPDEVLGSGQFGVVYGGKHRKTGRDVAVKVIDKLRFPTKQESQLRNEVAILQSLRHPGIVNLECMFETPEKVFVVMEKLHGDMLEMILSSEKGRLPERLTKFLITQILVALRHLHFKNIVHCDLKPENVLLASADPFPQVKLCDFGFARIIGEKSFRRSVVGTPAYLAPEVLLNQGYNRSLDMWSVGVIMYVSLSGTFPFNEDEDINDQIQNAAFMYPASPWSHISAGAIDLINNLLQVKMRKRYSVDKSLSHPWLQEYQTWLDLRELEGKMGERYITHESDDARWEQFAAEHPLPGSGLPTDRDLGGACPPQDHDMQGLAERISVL
How it was run: (§2)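 Single-point screen of a 52-kinase panel with compound at 200 nM, read as % inhibition of each kinase; run by a contract lab (Carna Biosciences).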

[6] = biological target: Protein kinase C alpha type (Homo sapiens) (UniProt P17252); assay: Inhibition of full length recombinant human N-terminal GST-tagged PKCalpha (1 to 672 residues) expressed in baculovirus infected sf21 cells at 200 nM using PKC peptide as substrate by electrophoretic mobility shift assay relative to control; how it was run: as §2
[7] = biological target: T3, Serine/threonine-protein kinase pim-2 (Homo sapiens, UniProt Q9P1W9); assay: Inhibition of full length recombinant human N-terminal GST-tagged PIM2 (1 to 311 residues) expressed in baculovirus infected sf21 cells using S6K2 peptide as substrate by electrophoretic mobility shift assay
[8] = biological target: Rho-associated protein kinase 1 (Homo sapiens) (UniProt Q13464); assay: Inhibition of recombinant human N-terminal GST-tagged ROCK1 catalytic domain (1 to 477 residues) expressed in baculovirus infected sf21 cells at 200 nM using LIMKtide as substrate by electrophoretic mobility shift assay relative to control; how it was run: as §2
[9] = biological target: T3, Serine/threonine-protein kinase pim-2; assay: Inhibition of full length recombinant human N-terminal GST-tagged PIM2 (1 to 311 residues) expressed in baculovirus infected sf21 cells at 200 nM using S6K2 peptide as substrate by electrophoretic mobility shift assay relative to control; how it was run: as §2
[10] = biological target: Death-associated protein kinase 1 (Homo sapiens) (UniProt P53355); assay: Inhibition of recombinant human N-terminal GST-tagged DAPK1 catalytic domain (1 to 289 residues) expressed in baculovirus infected sf21 cells at 200 nM using DAPK1tide as substrate by electrophoretic mobility shift assay relative to control; how it was run: as §2
[11] = biological target: hERG (KCNH2) (Homo sapiens, UniProt Q12809); assay: Inhibition of human ERG expressed in CHO cells at 10 uM by patch clamp method relative to control; format: cell-based; settings: CHO cells expressing human ERG
How it was run: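 hERG block measured by patch clamp with compound at 10 μM; performed by a contract lab (Cerep).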

[12] = biological target: T1, Serine/threonine-protein kinase pim-1; assay: Inhibition of full length recombinant human N-terminal His-tagged PIM1 (1 to 313 end residues) expressed in baculovirus infected sf21 cells at 200 nM using S6K2 peptide as substrate by electrophoretic mobility shift assay relative to control; how it was run: as §2
[13] = biological target: T4, Serine/threonine-protein kinase pim-3 (Homo sapiens, UniProt Q86V86); assay: Inhibition of full length recombinant human N-terminal GST-tagged PIM3 (1 to 326 end residues) expressed in baculovirus infected sf21 cells using S6K2 peptide as substrate by electrophoretic mobility shift assay
[14] = Aqueous solubility of the compound in pH 7.4 PBS by HPLC-UV method; format: physicochemical
How it was run: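 Tested in PBS pH 7.4 with a final DMSO concentration of 2%; performed by a contract lab (Cerep).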

[15] = biological target: T1, Serine/threonine-protein kinase pim-1; assay: Inhibition of full length recombinant human N-terminal His-tagged PIM1 (1 to 313 end residues) expressed in baculovirus infected sf21 cells using S6K2 peptide as substrate by electrophoretic mobility shift assay
[16] = biological target: T4, Serine/threonine-protein kinase pim-3; assay: Inhibition of full length recombinant human N-terminal GST-tagged PIM3 (1 to 326 end residues) expressed in baculovirus infected sf21 cells at 200 nM using S6K2 peptide as substrate by electrophoretic mobility shift assay relative to control; how it was run: as §2
[17] = biological target: Platelet-derived growth factor receptor alpha (Homo sapiens) (UniProt P16234); assay: Inhibition of recombinant human N-terminal GST-tagged PDGFRalpha cytoplasmic domain (550 to 1089 end residues) expressed in baculovirus infected sf21 cells at 200 nM using CSKtide as substrate by electrophoretic mobility shift assay relative to control; how it was run: as §2
[18] = system: WI-38; assay: Growth inhibition of human WI38 cells after 48 hrs by CCK8 assay; format: cell-based; settings: WI-38, 48 h
How it was run: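 Cells incubated with compound for 48 h for growth inhibition.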

[19] = Growth inhibition of human MOLM16 cells after 72 hrs by CCK8 assay; format: functional, cell-based; settings: MOLM16, 72 h

- IC50 [1]: 2.1 nM
SMILES: CCCCc1ccc2c(/C=C3\Oc4c(ccc(OC)c4CN4CCNCC4)C3=O)c[nH]c2n1

- Papp at 10 µM [2]: 0.89 ×10⁻⁶ cm/s
- remaining at 1 h, 1 µM [3]: 68%
- remaining at 1 h, 1 µM [4]: 83%
SMILES: COc1ccc2c(c1CN1CCNCC1)O/C(=C\c1n[nH]c3ccccc13)C2=O

- inhibition [5]: 90%
- inhibition [6]: 10%
- IC50 [7]: 290 nM
- inhibition [8]: 50%
- inhibition [9]: 23%
- IC50 [1]: 1.1 nM
SMILES: CCc1ccc2c(/C=C3\Oc4c(ccc(OC)c4CN4CCNCC4)C3=O)c[nH]c2n1
- inhibition [10]: 77%

- inhibition [5]: 62%
- inhibition [12]: 99%
- Papp at 10 µM [2]: 0.31 ×10⁻⁶ cm/s
- IC50 [7]: 140 nM
- remaining at 1 h, 1 µM [3]: 82%
- IC50 [13]: 0.4 nM
- solubility [14]: 21 µM (≈ 8.92 µg/mL)
- IC50 [15]: 0.49 nM
- inhibition [16]: > 99%
- remaining at 1 h, 1 µM [4]: 58%
- inhibition [9]: 41%
- inhibition [17]: 61%
- IC50 [1]: 0.41 nM
SMILES: COc1ccc2c(c1CN1CCNCC1)O/C(=C\c1c[nH]c3nc(Cl)ccc13)C2=O
- inhibition at 10 µM [11]: 22%
- inhibition [10]: 80%

- inhibition [5]: 59%
- inhibition [8]: 94%
- inhibition [17]: 79%
- IC50 [1]: 0.28 nM
SMILES: COc1ccc2c(c1CN1CCNCC1)O/C(=C\c1c[nH]c3nc(F)ccc13)C2=O
- inhibition [10]: 97%

SMILES: CN1CCC(CNc2ccc3ncc(-c4cccc(OC(F)(F)F)c4)n3n2)CC1 [SGI-1776]
- IC50 [18]: 1.7 µM
- IC50 [19]: 600 nM

SMILES: N[C@@H]1CCCN(c2c(/C=C3\SC(=O)NC3=O)cccc2-c2ccccc2)C1
- IC50 [18]: > 10 µM
- IC50 [19]: 12 nM

- IC50 [1]: 16 nM
SMILES: COc1ccc2c(c1CN1CCNCC1)O/C(=C\c1c[nH]c3nc(-c4ccccc4)ccc13)C2=O

- inhibition [5]: 30%
- inhibition [12]: 99%
- Papp at 10 µM [2]: 1.7 ×10⁻⁶ cm/s
- IC50 [7]: 140 nM
- remaining at 1 h, 1 µM [3]: 82%
- IC50 [13]: 0.88 nM
- solubility [14]: 130 µM (≈ 53.4 µg/mL)
- IC50 [15]: 1.3 nM
- inhibition [16]: > 99%
- remaining at 1 h, 1 µM [4]: 63%
- inhibition [9]: 58%
- inhibition [17]: 63%
- IC50 [1]: 1.4 nM
SMILES: O=C1/C(=C/c2c[nH]c3nc(Cl)ccc23)Oc2c1ccc(O)c2CN1CCNCC1
- inhibition at 10 µM [11]: 30%
- IC50 [18]: > 10 µM
- IC50 [19]: 200 nM
- inhibition [10]: 57%

- IC50 [1]: 16 nM
SMILES: CCc1ccc2c(/C=C3\Oc4c(ccc(O)c4CN4CCNCC4)C3=O)c[nH]c2n1

- IC50 [7]: 420 nM
- IC50 [1]: 2 nM
SMILES: O=C1/C(=C/c2c[nH]c3ncccc23)Oc2c1ccc(O)c2CN1CCNCC1

- Papp at 10 µM [2]: 0.13 ×10⁻⁶ cm/s
- inhibition [6]: 10%
- IC50 [7]: 300 nM
- remaining at 1 h, 1 µM [3]: 74%
- solubility [14]: 130 µM (≈ 52.6 µg/mL)
- inhibition [8]: 50%
- remaining at 1 h, 1 µM [4]: 69%
- inhibition [9]: 25%
- IC50 [1]: 0.64 nM
SMILES: COc1ccc2c(c1CN1CCNCC1)O/C(=C\c1c[nH]c3nc(C)ccc13)C2=O
- inhibition at 10 µM [11]: 14%
- inhibition [10]: 91%

- inhibition [12]: > 50%
- Papp at 10 µM [2]: 2.1 ×10⁻⁶ cm/s
- inhibition [6]: > 75%
- IC50 [7]: 390 nM
- remaining at 1 h, 1 µM [3]: 90%
- solubility [14]: ≥ 200 µM
- inhibition [8]: > 75%
- inhibition [16]: > 50%
- remaining at 1 h, 1 µM [4]: 72%
- IC50 [1]: 0.84 nM
SMILES: COc1ccc2c(c1CN1CCNCC1)O/C(=C\c1c[nH]c3ncccc13)C2=O
- inhibition at 10 µM [11]: 19%

- IC50 [1]: 1.8 nM
SMILES: O=C1/C(=C/c2c[nH]c3nc(F)ccc23)Oc2c1ccc(O)c2CN1CCNCC1

- IC50 [7]: 510 nM
- IC50 [1]: 3.8 nM
SMILES: Cc1ccc2c(/C=C3\Oc4c(ccc(O)c4CN4CCNCC4)C3=O)c[nH]c2n1

- IC50 [1]: 4.5 nM
SMILES: CCCc1ccc2c(/C=C3\Oc4c(ccc(OC)c4CN4CCNCC4)C3=O)c[nH]c2n1
